Measurements: BindingDB's records for doi:10.1021/jm0301484 (Organix, 2003)
Several values for one entry are separate records, joined by “and”; a condition that tells them apart may be missing. Identical values can stand only once.

Legend:
[1] = molecular target: Sodium-dependent dopamine transporter; assay: In vitro affinity for dopamine transporter in Rhesus (Macaca mulatta) or Cynomolgus (Macaca fasicularis) monkey striata using [3H]WIN-35428 displacement.
In short: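 Caudate-putamen membranes homogenized in ice-cold 50 mM Tris-HCl pH 7.4 and washed by centrifugation. Competition with fixed [3H]WIN 35,428 (0.3 nM) at 4 mg original wet tissue/mL in 50 mM Tris-HCl with 100 mM NaCl. Incubated 2 h at 0-4 °C, filtered on GF/B presoaked in 0.1% BSA, scintillation counting. Triplicate, 2-3 brains; IC50.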

[2] = molecular target: Sodium-dependent serotonin transporter; assay: In vitro affinity for serotonin transporter in Rhesus (Macaca mulatta) or Cynomolgus (Macaca fasicularis) monkey striata using [3H]citalopram displacement.
In short: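 Cynomolgus or rhesus caudate-putamen homogenised in ice-cold 50 mM Tris-HCl, pH 7.4, and washed by centrifugation. Membranes (4 mg original wet weight/mL) were incubated with 1 nM [3H]citalopram and a range of test drug concentrations in buffer with 100 mM NaCl, 2 h at 0–4 °C.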

SMILES | IC50 [1] | IC50 [2]
CCC(=O)C1C(c2ccc(F)cc2)CC2CCC1N2CCCN1CC[S][Re]2(=[O])[S]CC[N]2C(=O)C1 [(1R,12S) -N-[ (2-( (3'-N-propyl-3''alpha-(4-fluorophenyl)tropane-2''beta-propionyl) (2-mercaptoethyl)amino) -2-aminoethanethiolato]rhenium(v)oxide] | 3 nM and 5.9 nM and 1.5 nM | 
COC(=O)C1C(c2ccc(F)cc2)CC2CCC1N2CCCN1CC[S][Re]2(=[O])[S]CC[N]2C(=O)C1 (stereo not drawn) [Diastereiosomer of [N-[2-[(3'-N'-Propyl-3''beta-(4-fluorophenyl)tropane-2''beta-carboxylic acid methyl ester)(2-mercaptoethyl)amino]acetyl]-2-aminoethanethiolato]rhenium(V) oxide] | 3.8 nM and 2.9 nM | 
CCC(=O)C1=C(c2ccc(Cl)c(Cl)c2)CC2CCC1N2CCCN1CC[S][Re]2(=[O])[S]CC[N]2C(=O)C1 (stereo not drawn) [N-[ (2-( (3'-N-propyl-(1''R) -3''-(3,4-dichlorophenyl)trop-2''-ene-2''--1-propanoyl) (2-mercaptoethyl)amino)acetyl) -2-aminoethanethiolato)rhenium(V) oxide] | 1200 nM | 2000 nM
COC(=O)C1=C(c2ccc(Cl)c(Cl)c2)CC2CCC1N2CCCN1CC[S][Re]2(=[O])[S]CC[N]2C(=O)C1 (stereo not drawn) [N-[ (2-( (3'-N-propyl-(1''R) -3''-(3,4-dichlorophenyl)trop-2''-ene-2''--carbomethoxy) (2-mercaptoethyl)amino)acetyl) -2-aminoethanethiolato)rhenium(V) oxide] | 60 nM | 1690 nM
CCC(=O)C1=C(c2ccc(F)cc2)CC2CCC1N2CCCN1CC[S][Re]2(=[O])[S]CC[N]2C(=O)C1 (stereo not drawn) [N-[ (2-( (3'-N-propyl-(1''R) -3''-(4-flurophenyl)trop-2''-ene-2''--1-propanoyl) (2-mercaptoethyl)amino)acetyl) -2-aminoethanethiolato)rhenium(V) oxide] | 660 nM | 2100 nM
CCC(=O)C1C(c2ccc(Cl)c(Cl)c2)CC2CCC1N2CCCN1CC[S][Re]2(=[O])[S]CC[N]2C(=O)C1 (stereo not drawn) [N-[ (2-( (3'-N-propyl-(1''R) -3''beta-(3,4-dichlorophenyl)tropane-2''-beta-1-propanoyl) (2-mercaptoethyl)amino)acetyl) -2-aminoethanethiolato)rhenium(V) oxide] | 5 nM and 5.3 nM | 337 nM
COC(=O)C1=C(c2ccc(F)cc2)CC2CCC1N2CCCN1CC[S][Re]2(=[O])[S]CC[N]2C(=O)C1 (stereo not drawn) [N-[ (2-( (3'-N-propyl-(1''R) -3''beta-(4-fluorophenyl)trop-2''-ene-2''--carbomethoxy) (2-mercaptoethyl)amino)acetyl) -2-aminoethanethiolato)rhenium(V) oxide] | 3500 nM | 4000 nM
COC(=O)C1=C(c2ccc3ccccc3c2)CC2CCC1N2CCCN1CC[S][Re]2(=[O])[S]CC[N]2C(=O)C1 (configuration not stated) [O-1185] | 63.4 nM | 964 nM
COC(=O)C1C(c2ccc3ccccc3c2)CC2CCC1N2CCCN1CC[S][Re]2(=[O])[S]CC[N]2C(=O)C1 (configuration not stated) [O-2130] | 4 nM and 3.64 nM | 120 nM
COC(=O)C1C(c2ccc(Cl)c(Cl)c2)CC2CCC1N2CCC[N+]12CC[S][Re]13(=[O])[S]CC[N]3C(=O)C2 (stereo not drawn) [[N-[2-[(3'-N'-Propyl-3''beta-(3,4-dichlorophenyl)tropane-2''beta-carboxylic acid methyl ester)(2-mercaptoethyl)amino]acetyl]-2-aminoethanethiolato]rhenium(V) oxide] |  | 639 nM
